pCIP destab – compounds decreasing mouse p/CIP protein stability | Q05BA5 | F442A p/CIP-EGFP cells, EGFP fluorescence, 16 h | decrease of EGFP signal, % at 10 µM | 290,000 compounds, 0.01% hits;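 active = EGFP signal decrease of at least 30% at 10 µM or well 3 SD below plate mean, unless failing retest; inactive = the rest, including hits failing retest or dose response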
procasp7 counter – counter-screen for procaspase-3 activators: activators of human procaspase-7; P55210; recombinant procaspase-7, Ac-DEVD-pNA absorbance 405 nm; D23A/D198A/D206A triple mutant, cannot self-cleave; scale: DMSO 0, 5 µM enzyme 100; activation, % at 8.5 µM; 330,000 compounds, 0.093% hits;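 active = percent activation above the screen-wide mean plus 3 SD, cut at about 25% in these data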
Target sequence (P55210 whole entry D23A/D198A/D206A): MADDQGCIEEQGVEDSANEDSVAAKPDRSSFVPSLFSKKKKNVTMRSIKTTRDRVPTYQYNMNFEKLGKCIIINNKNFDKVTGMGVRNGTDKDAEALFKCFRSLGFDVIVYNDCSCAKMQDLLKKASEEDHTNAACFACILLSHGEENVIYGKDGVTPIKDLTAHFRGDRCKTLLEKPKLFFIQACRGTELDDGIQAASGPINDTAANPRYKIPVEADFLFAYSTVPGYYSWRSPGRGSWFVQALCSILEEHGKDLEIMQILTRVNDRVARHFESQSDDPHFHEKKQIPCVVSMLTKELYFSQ
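Detection: p-Nitroaniline absorbance at 405 nm, read at 0 and 120 min; system: Uncleavable procaspase-7 mutant enzyme; evaluation: % activation from two-timepoint absorbance difference, scaled to controls; times: 1 h enzyme–compound preincubation and 2 h substrate reaction, both 25 °C; buffer or medium: Zinc-free HEPES pH 7.4 with 300 mM NaCl, 0.01% Triton X-100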
proCasp3 act – procaspase-3 (human) activation | 330,000 compounds, 0.11% hits | P42574 | activation, % at 8.5 µM | recombinant procaspase-3 D3A, Ac-DEVD-pNA absorbance 405 nm;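 active = activation above the mean of all tested compounds plus 3 SD, cut at about 21% in these data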;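 also: 0% = DMSO alone and 100% = DMSO wells spiked with extra 5 µM PC-3 D3A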
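assay system = Procaspase-3 D3A mutant | signal = absorbance at 405 nm, 0 and 120 min | times = 1 h preincubation plus 2 h reaction at 25 °C | repeats = single replicate | read-out = % activation between DMSO and enzyme-spiked controls | medium = Zinc-free HEPES saline buffer with Triton X-100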
FXN GAA850 act – increases GAA850 frataxin promoter reporter activity; HEK293 lucGAA850 FXN promoter luciferase reporter, 24 h; percent of 10 µM SAHA response; activation, % at 6 µM; 360,000 compounds, 0.56% hits; AID 540364;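 active = activation above the average of all compounds screened plus 3 SD, cutoff fixed separately per campaign, cut at about 7.5% in these data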;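 also: 0% = DMSO wells and 100% = 10 µM SAHA wells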
Rce1 inhib – yeast Ras-converting enzyme inhibition; Q03530; yeast membranes, quenched prenylated peptide cleavage fluorescence; calls only; 290,000 compounds, 0.27% hits; AID 2563;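 active = fall in fluorescence gain of 50% or more versus controls, with final raw signal at or below 3038400; inconclusive = same 50% fall but final raw signal above 3038400; inactive = fall in fluorescence gain under 50%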;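 also: plate controls were neutral control wells for no effect and wells lacking membranes for full effect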
Target sequence (Q03530 whole entry, looked up): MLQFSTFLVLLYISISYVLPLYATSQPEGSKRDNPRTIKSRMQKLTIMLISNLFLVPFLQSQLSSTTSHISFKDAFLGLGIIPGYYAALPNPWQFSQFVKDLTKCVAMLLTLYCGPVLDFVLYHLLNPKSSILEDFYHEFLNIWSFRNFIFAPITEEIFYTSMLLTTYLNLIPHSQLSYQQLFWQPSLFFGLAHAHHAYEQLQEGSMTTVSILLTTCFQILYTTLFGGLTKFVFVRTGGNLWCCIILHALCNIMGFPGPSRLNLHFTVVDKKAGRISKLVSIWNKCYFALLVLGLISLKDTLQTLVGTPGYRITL
Lipid droplet – modulators of hepatic lipid droplet formation | AML12 mouse hepatocytes, oleate lipid droplets, BODIPY imaging | inhibition, % at 6.5 µM | 240,000 compounds, 0.4% hits;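 active = lipid droplet intensity inhibited by at least 50%, with more than 500 cells counted; inconclusive = wells with under 300 cells, treated as cytotoxic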
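material = mouse AML12 hepatocyte cell line, fixed after treatment | also added = 100 µM oleic acid challenge | doses = compound at 6.5 µM only | schedule = overnight exposure | technique = Image-based BODIPY and DAPI two-channel analysis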
* marks the source's active call; other numbers are inactive results; i = inactive; u = inconclusive; x = not tested or not shown; + = active, no number. A selection: hits, their analogues and other compounds. The true share with any hit is near 1.2%.

SMILES	pCIP destab	procasp7 counter	proCasp3 act	FXN GAA850 act	Rce1 inhib	Lipid droplet
CNC(C)C#Cc1ccc2oc3cccc(OC)c3c(=O)c2c1 (centres undefined)	2	-2	-7	7.8*	i	9
Cc1c(C)c2ccc(OC(C)C(=O)NCCCN3CCOCC3)c(C)c2oc1=O (centres undefined)	-23	4	3	4	+	1
Cc1ccccc1-c1cc2nc(NCc3ccc4occc4c3)n(C)c(=O)c2s1	x	x	x	1	x	x
CCOC(=O)C(NC(=O)c1cccc(Cl)c1)(OCc1ccc(F)cc1)C(F)(F)F (centres undefined)	-6	0	6	-1	i	64*
Cc1ccc(CC2(C)C(=O)Nc3c(Cl)ccc(Cl)c32)cc1 (centres undefined)	x	x	x	-3	x	x
COc1ccc(S(=O)(=O)NCC2CCCO2)cc1NC(=O)c1ccccc1F (centres undefined)	-3	0	-2	0	+	-1
C[C@H](NC(=O)C1CCN(C(=O)[C@@H]2CCCN2C(=O)OC(C)(C)C)CC1)C(=O)NCc1ccc(F)cc1	x	x	x	0	x	x
CCNS(=O)(=O)c1ccc(CCC(=O)N2CCN(c3cccc(Cl)c3)CC2)cc1	-7	7	-6	2	i	-1
COc1ccc(Cc2nc(C)cc(Cl)n2)cc1[N+](=O)[O-]	2	0	4	-1	i	-1
CSCCC(NC(=O)c1ccccc1Br)C(=O)NCC(c1ccco1)N1CCCCC1 (centres undefined)	x	7	2	0	i	x
Cc1ccc(CN2C(=O)/C(=C\c3ccc(C(=O)NCc4cccnc4)cc3)Oc3ccccc32)cc1	6	25	27*	x	i	-5
COCCN1C(=O)/C(=C/c2ccc(Oc3ccc([N+](=O)[O-])cn3)c(OC)c2)SC1=Nc1ccccc1	-6	0	4	-1	+	-20
CCSc1nc(N)c2c(C)c(C)sc2n1	-4	-1	6	4	i	16
O=C(CSc1nc(N2CCOCC2)nc(N2CCOCC2)n1)Nc1ccccc1F	-2	-9	3	-1	i	17
O=C(CSc1nnc(-c2ccc(F)cc2)c2ccccc12)NCC1CCCO1 (centres undefined)	8	3	-1	8.8*	i	-6
CC(NC(=O)/C(C#N)=C/c1ccc(Cl)c([N+](=O)[O-])c1)c1ccccc1 (centres undefined)	-17	2	9	x	+	-6
CCCCNC(=O)C1(C)CCN1C(=O)c1ccc(F)cc1Cl (centres undefined)	x	x	x	2	x	x
COCCCNC(=S)NCCNc1nc2cc(C)cc(C)c2cc1C#N	1	0	-7	1	+	36
Cc1ccc(-c2cc(-c3ccccc3)c(C#N)c(Br)n2)cc1	6	8	11	1	+	8
COc1ccc(Cl)cc1-c1cc(C(=O)NCc2cccs2)[nH]n1	x	x	x	-1	x	x
CCN(CC)CCCNC(=O)CCc1c(C)n(CC)c2cc(-c3ccccc3OC)nn2c1=O	0	0	-2	1	+	8
CC1CCN(C(=O)c2cc3nc(-c4ccccc4)cc(-c4ccccc4)n3n2)CC1	-4	5	-3	-3	+	-2
COc1ccc(S(=O)(=O)N2CCCC(C(=O)NCc3ccccc3)C2)cc1 (centres undefined)	-11	5	5	0	i	18
COc1cc(CNC(=O)c2cc(-c3cc(Cl)ccc3C)n[nH]2)cc(OC)c1	x	x	x	-1	x	x
O=C1[C@H]2[C@@H](c3ccc(F)cc3)N3C(=O)N(c4ccccc4)C(=O)[C@@]3(Cc3ccc(Cl)cc3)[C@H]2C(=O)N1C1CCCCC1	-9	-4	1	11*	i	-11
SMILES	pCIP destab	procasp7 counter	proCasp3 act	FXN GAA850 act	Rce1 inhib	Lipid droplet
C[C@@]12C(=O)N(c3cccc(Cl)c3)C(=O)N1[C@H](c1ccc(Cl)cc1)[C@@H]1C(=O)N(C3CCCCC3)C(=O)[C@@H]12	x	1	3	7	i	x
COc1cc(C(=O)NCCCNc2nc3cc(C)cc(C)c3cc2C#N)cc(OC)c1OC	-4	4	-7	4	i	x
COc1ccccc1-c1nnc2sc(-c3ccc(N(C)C)cc3)nn12	-3	-20	-3	1	+	u
C[C@@]12C(=O)N(c3cccc(F)c3)C(=O)N1[C@H](c1ccc(F)cc1)[C@@H]1C(=O)N(C3CCCCC3)C(=O)[C@@H]12	-4	-5	5	14*	i	-2
CCOc1ccccc1/C=C(\NC(=O)c1ccccc1)C(=O)NCCC(=O)O	-5	-12	-2	4	i	-3
Cn1c2ccccc2c(=O)c2ccc(NCCc3cccs3)cc21	x	-18	-13	10.0*	x	x
O=C1CCCN1CCCNc1nc(NCc2cccs2)nc2ccsc12	x	x	x	-1	x	x
O=C(Nc1ccc2c(c1)OCO2)c1cc2ncc(Br)cn2n1	-2	x	x	-1	i	69*
CCOc1ccccc1/C=C(/NC(=O)c1ccccc1)C(=O)NCC(=O)O	-5	-6	-8	1	i	52*
COC(=O)Cn1c(CCC(=O)O)ccc1-c1ccccc1	-20	2	9	2	+	x
COc1ccccc1-c1nn2c(-c3ccc(C(C)(C)C)cc3)nnc2s1	-7	x	x	x	x	x
COc1cc(/C=C2\SC(=Nc3ccccc3)N(CCc3c[nH]c4ccccc34)C2=O)ccc1OC(C)C(=O)O (centres undefined)	-7	-6	0	0	i	9
Cc1ccc(C(NC(=O)C2CCCCC2)c2c(O)ccc3ccccc23)cc1 (centres undefined)	-9	-2	10	-1	i	57*
Cc1nc(SC(C(=O)c2ccccc2)c2ccccc2)nc2ccccc12 (centres undefined)	2	20	-2	4	+	-41
COc1ccccc1C1(O)CCN(CC(=O)Nc2nc(-c3ccccc3)cs2)CC1	-8	1	1	-3	i	89*
CCCCC1(CO)C(=O)N(c2ccccc2)N(c2ccccc2)C1=O	0	2	0	1	i	x
Cc1c(Cc2ccccc2)c(=O)oc2c(C)c(OCC(=O)N3CCC(C(=O)O)CC3)ccc12	3	2	0	0	+	x
CCc1nnc(NC(=O)CN2CCC(O)(c3ccccc3OC)CC2)s1	3	0	-3	-1	i	x
CCOC(=O)CCc1c(C)n(CC)c2cc(-c3ccccc3OC)nn2c1=O	4	-5	4	1	i	11

Assay outcomes from PubChem.
